The source made the active and inactive calls. The calls are words filed in the database; no cut-off is given here.
Assays:
[1] = target: T1, Prostaglandin E2 receptor EP3 subtype (Homo sapiens, UniProt P43115); experiment: Inhibition of human EP3 receptor
T1 sequence (P43115 whole entry): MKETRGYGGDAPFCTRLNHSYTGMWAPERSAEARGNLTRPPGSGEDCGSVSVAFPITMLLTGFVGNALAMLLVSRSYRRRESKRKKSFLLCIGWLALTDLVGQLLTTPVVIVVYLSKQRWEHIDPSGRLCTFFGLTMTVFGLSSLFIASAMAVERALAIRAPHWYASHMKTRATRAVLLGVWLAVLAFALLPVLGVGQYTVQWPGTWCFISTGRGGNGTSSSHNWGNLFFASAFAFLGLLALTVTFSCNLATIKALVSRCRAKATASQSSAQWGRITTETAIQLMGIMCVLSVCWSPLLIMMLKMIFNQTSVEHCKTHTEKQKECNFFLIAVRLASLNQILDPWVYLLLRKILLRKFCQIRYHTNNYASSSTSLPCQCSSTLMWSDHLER

[2] = target: T2, Prostaglandin E2 receptor EP1 subtype (Homo sapiens, UniProt P34995); experiment: Inhibition of human EP1 receptor
T2 sequence (P34995 whole entry): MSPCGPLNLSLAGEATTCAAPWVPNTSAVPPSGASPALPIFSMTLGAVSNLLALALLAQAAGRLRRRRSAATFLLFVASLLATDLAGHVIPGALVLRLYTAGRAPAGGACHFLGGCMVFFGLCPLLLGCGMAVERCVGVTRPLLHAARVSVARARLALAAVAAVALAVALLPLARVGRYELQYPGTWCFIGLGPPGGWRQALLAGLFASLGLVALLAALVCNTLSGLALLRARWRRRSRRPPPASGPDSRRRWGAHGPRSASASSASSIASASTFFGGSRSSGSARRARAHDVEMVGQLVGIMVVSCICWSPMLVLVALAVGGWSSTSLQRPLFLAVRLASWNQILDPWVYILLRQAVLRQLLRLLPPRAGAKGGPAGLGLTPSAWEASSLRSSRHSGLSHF

Cytochrome P450 2C9 = Cytochrome P450 2C9 (Homo sapiens, UniProt P11712); experiment: Inhibition of human CYP2C9; type: ADME
Chain of Cytochrome P450 2C9 (P11712 whole entry): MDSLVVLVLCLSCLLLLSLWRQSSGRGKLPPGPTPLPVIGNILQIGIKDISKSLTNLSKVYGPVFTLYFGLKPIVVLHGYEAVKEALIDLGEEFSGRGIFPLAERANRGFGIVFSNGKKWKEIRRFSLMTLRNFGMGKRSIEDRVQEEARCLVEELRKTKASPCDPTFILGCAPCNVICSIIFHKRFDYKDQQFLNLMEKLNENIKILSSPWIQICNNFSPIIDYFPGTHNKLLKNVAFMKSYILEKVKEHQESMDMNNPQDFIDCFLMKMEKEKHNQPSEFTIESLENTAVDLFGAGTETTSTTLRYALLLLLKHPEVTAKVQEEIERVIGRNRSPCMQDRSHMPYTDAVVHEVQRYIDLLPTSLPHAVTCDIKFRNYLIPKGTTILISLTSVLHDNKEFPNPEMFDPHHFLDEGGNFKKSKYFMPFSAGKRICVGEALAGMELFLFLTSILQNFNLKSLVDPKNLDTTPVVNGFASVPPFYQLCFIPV
Outline: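 Inhibition measured in a human recombinant CYP2C9 isozyme assay; IC₅₀ reported in µM.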

[3] = Intrinsic clearance in rat liver microsomes; type: ADME, Microsome
Outline: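 Rate of metabolism measured as intrinsic clearance (ml/min/g) in a rat microsomal assay.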

[4] = Lipophilicity, log D of the compound; type: physicochemical; details: octanol/water
Rattus norvegicus [5] = experiment: Reversal of hypersensitivity in FCA rat model of acute inflammatory pain at 5 mg/kg, po; type: functional
Outline: (§1)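 Freund's complete adjuvant injected into one hind paw; 24 h later, with hypersensitivity established, rats received a single oral dose of test compound in 1% methylcellulose. Hypersensitivity was read by weight bearing as percent inhibition (reversal) for each dose. Tested either as a single 5 mg/kg po dose or as a 3-point dose response, with ED₅₀ calculated as the dose giving 50% reversal.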

[6] = Oral bioavailability in dog; type: ADME, organism-based, Canis lupus familiaris; details: in vivo
[7] = Oral bioavailability in rat; type: ADME, organism-based; details: in vivo
[8] = Half life in rat; type: ADME, organism-based; details: in vivo
[9] = Blood clearance in rat; type: ADME, organism-based; details: whole blood
Rattus norvegicus [10] = experiment: Reversal of hypersensitivity in po dosed FCA rat model of acute inflammatory pain; type: functional; outline: as §1
[11] = target: T2, Prostaglandin E2 receptor EP1 subtype; experiment: Antagonist activity at human EP1 receptor; type: functional; details: read-out: pA2 (converted)
Rattus norvegicus [12] = experiment: Reversal of antihyperalgesic effect in chronic rat model of joint pain at 30 mg/kg bid for 5 days
[13] = Half life in dog; type: ADME, organism-based, Canis lupus familiaris; details: in vivo
[14] = Blood clearance in rat at 1 mg/kg, iv; type: ADME, organism-based; design: dose 1 mg/kg, route intravenous; details: whole blood
[15] = Half life in rat at 1 mg/kg, iv; type: ADME, organism-based; design: dose 1 mg/kg, route intravenous; details: in vivo
[16] = Volume of distribution in rat at 1 mg/kg, iv; type: ADME, organism-based; design: dose 1 mg/kg, route intravenous; details: in vivo, read-out: Vdss

| SMILES | IC50 [1] [nM] | IC50 [2] [nM] | other results |
| --- | --- | --- | --- |
| COc1ccc(COc2ccccc2C2=C(c3cccc(C(=O)O)c3)CCC2)cc1 | > 3160 | 100 | – |
| COc1ccc(COc2ccc(Br)cc2C2=C(c3cccc(C(=O)O)c3)CCC2)cc1 | > 3160 | 39.8 | – |
| O=C(O)c1cccc(C2=C(c3ccccc3OCc3ccccc3)CCC2)c1 | > 3160 | 6.31 | – |
| Cc1ncc(C2=C(c3cc(Cl)ccc3OCc3ccc(F)cc3)CCC2)cc1C(=O)O | – | 1.58 | IC50 (Cytochrome P450 2C9): 9000 nM; CLint scaled [3]: 3.8 mL/min/g; logD [4]: 2.7; Activity (Rattus norvegicus [5]): <30% |
| O=C(O)c1cccc(C2=C(c3cc(Br)ccc3OCc3ccc(Cl)c(Cl)c3)CCC2)c1 | > 3160 | 100 | – |
| O=C(O)c1cc(C2=C(c3cc(Cl)ccc3OCc3ccccc3)CCC2)cnn1 | – | 39.8 | – |
| N#Cc1ccc(OCc2ccc(Cl)cc2)c(C2=C(c3cccc(C(=O)O)c3)CCC2)c1 | > 3160 | 200 | – |
| N#Cc1ccc(OCc2ccc(F)cc2F)c(C2=C(c3cccc(C(=O)O)c3)CCC2)c1 | > 3160 | 39.8 | – |
| O=C(O)c1cccc(C2=C(c3cc(Cl)ccc3OCc3ccc(F)cc3F)CCC2)n1 | – | 2.51 | bioavailability [6]: 53%; IC50 (Cytochrome P450 2C9): 14000 nM; bioavailability [7]: 54%; half-life [8]: 2.2 h; clearance [9]: 7 mL/min/kg; CLint scaled [3]: 2.9 mL/min/g; ED50 (Rattus norvegicus [10]): 1.3 mg/kg; Kb [11]: 0.794 nM; Activity (Rattus norvegicus [12]): Active; half-life [13]: 2 h; logD [4]: 2.6 |
| CSc1ccc(OCc2ccc(F)cc2)c(C2=C(c3cccc(C(=O)O)c3)CCC2)c1 | > 3160 | 31.6 | – |
| O=C(O)c1cccc(C2=C(c3cc(Cl)ccc3OCc3ccccc3)CCC2)c1 | > 3160 | 5.01 | – |
| O=C(O)c1cccc(C2=C(c3cc(Br)ccc3OCc3ccc(F)cc3F)CCC2)c1 | > 3160 | 5.01 | clearance [14]: 35 mL/min/kg; half-life [15]: 0.2 h; Vd [16]: 0.6 L/kg |
| O=C(O)c1cccc(C2=C(c3ccccc3OCc3ccc(Cl)c(Cl)c3)CCC2)c1 | > 3160 | 398 | – |
| O=C(O)c1ccnc(C2=C(c3cc(Br)ccc3OCc3ccc(F)cc3)CCC2)c1 | – | 3.16 | IC50 (Cytochrome P450 2C9): 5000 nM; CLint scaled [3]: 20 mL/min/g; logD [4]: 2.7 |
| O=C(O)c1cccc(C2=C(c3cc(Br)ccc3OCc3ccc(F)cc3)CCC2)c1 | > 3160 | 20 | clearance [14]: 46 mL/min/kg; half-life [15]: 0.2 h; Vd [16]: 0.7 L/kg |
| O=C(O)c1cc(C2=C(c3cc(Cl)ccc3OCc3ccccc3)CCC2)ncn1 | – | 200 | logD [4]: 1.2 |
| CSc1ccc(OCc2ccc(F)cc2F)c(C2=C(c3cccc(C(=O)O)c3)CCC2)c1 | > 3160 | 15.8 | – |

| SMILES | IC50 [1] [nM] | IC50 [2] [nM] | other results |
| --- | --- | --- | --- |
| O=C(O)c1cncc(C2=C(c3cc(Cl)ccc3OCc3ccc(F)cc3F)CCC2)n1 | – | 2 | IC50 (Cytochrome P450 2C9): 12000 nM; CLint scaled [3]: 2.6 mL/min/g; logD [4]: 1.6; Activity (Rattus norvegicus [5]): 52% |
| O=C(O)c1cccc(C2=C(c3cc(Br)ccc3OCc3ccc(Cl)cc3)CCC2)c1 | > 3160 | 12.6 | clearance [14]: 33 mL/min/kg; Vd [16]: 0.4 L/kg |
| CS(=O)(=O)c1ccc(OCc2ccc(F)cc2F)c(C2=C(c3cccc(C(=O)O)c3)CCC2)c1 | > 3160 | 15.8 | – |
| O=C(O)c1cccc(C2=C(c3ccccc3OCc3ccc(F)cc3F)CCC2)c1 | > 3160 | 25.1 | – |
| O=C(O)c1cccc(C2=C(c3cc(Br)ccc3OCc3ccccc3)CCC2)c1 | > 3160 | 12.6 | clearance [14]: 52 mL/min/kg; half-life [15]: 0.3 h; Vd [16]: 1 L/kg |
| O=C(O)c1cccc(C2=C(c3ccccc3OCc3ccc(Cl)cc3F)CCC2)c1 | > 3160 | 50.1 | – |
| O=C(O)c1cccc(C2=C(c3cc(Br)ccc3OCc3ccc(Cl)cc3F)CCC2)c1 | > 3160 | 2.51 | – |
| N#Cc1ccc(OCc2ccccc2)c(C2=C(c3cccc(C(=O)O)c3)CCC2)c1 | > 3160 | 100 | – |
| N#Cc1ccc(OCc2ccc(F)cc2)c(C2=C(c3cccc(C(=O)O)c3)CCC2)c1 | > 3160 | 398 | – |
| CSc1ccc(OCc2ccccc2)c(C2=C(c3cccc(C(=O)O)c3)CCC2)c1 | > 3160 | 63.1 | – |
| O=C(O)c1ccnc(C2=C(c3cc(Cl)ccc3OCc3ccccc3)CCC2)n1 | – | 158 | logD [4]: 0.8 |
| CS(=O)(=O)c1ccc(OCc2ccccc2)c(C2=C(c3cccc(C(=O)O)c3)CCC2)c1 | > 3160 | 79.4 | – |
| CS(=O)(=O)c1ccc(OCc2ccc(F)cc2)c(C2=C(c3cccc(C(=O)O)c3)CCC2)c1 | > 3160 | 79.4 | – |
| O=C(O)c1cc(C2=C(c3cc(C(F)(F)F)ccc3OCc3ccccc3)CCC2)ccn1 | – | 39.8 | – |
| O=C(O)c1cnnc(C2=C(c3cc(Cl)ccc3OCc3ccc(F)cc3F)CCC2)c1 | – | 6.31 | IC50 (Cytochrome P450 2C9): 5400 nM; CLint scaled [3]: 14 mL/min/g; logD [4]: 1.2 |
| O=C(O)c1cncc(C2=C(c3cc(C(F)(F)F)ccc3OCc3ccccc3)CCC2)c1 | – | 10 | IC50 (Cytochrome P450 2C9): 14000 nM; half-life [8]: 4.1 h; clearance [9]: 22 mL/min/kg; CLint scaled [3]: 2.2 mL/min/g; ED50 (Rattus norvegicus [10]): 1.3 mg/kg; logD [4]: 2.7 |
